From paper PMC2195906 (The Journal of Experimental Medicine, 2001)
Entries after “also recorded” stand apart in the source; their conditions may differ. Each block holds one compound with its values, some of them ahead of it. Ends that are not written are not given here. * marks the point of attachment. Biotin = O=C1N[C@H]2[C@H](CS[C@H]2CCCCC(=O)*)N1

Legend:
[1] = system: purified mitochondria, inner membrane; assay: Respirometry: NADH-dependent oxygen consumption; assay type: biochemical, mouse; conditions: Bcl-2 0.8 μM pretreated 10 min; other agents added; Fig. 5 A, 6 B
Summary of the method: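 Oxygen uptake was recorded by Clark electrode at 37°C (mannitol/KCl/MgCl2/BSA/KH2PO4 medium, pH 7.4) after 2 mM NADH and 1 μM peptide, with rotenone added to test sensitivity; rates are in nmol O2/min/mg protein. For inhibitor tests, mitochondria were pretreated 10 min with 0.8 μM Bcl-2 or 10 μM BA before succinate plus CCCP or NADH. In the kinetics, 15 μM cytochrome c oxidation was followed in parallel, with 100% set by 2.5 mM laurylmaltoside.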

[2] = system: ANT; conditions: ref 8 26 28 40; cited from earlier work
[3] = Binding of FITC–Vpr52-96 to purified mitochondria; design: species or system mouse; conditions: for effect on binding of Vpr52-96 to purified mitochondria: 10 min preincubation with inhibitors, Fig. 7 B
[4] = system: ANT proteoliposomes; assay: Binding of FITC-labeled Vpr52-96 to ANT proteoliposomes; design: species or system rat; conditions: FITC–Vpr52-96 (2 μM in Fig. 2 B); BA 50 μM; Bcl-2 800 nM preincubated (Fig. 8 B)
Summary of the method: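 ANT was purified from rat heart mitochondria (Triton X-100 extraction, hydroxyapatite, then cation-exchange with a 0–1 M NaCl gradient) and reconstituted at 0.1 mg/ml into phosphatidylcholine/cardiolipin liposomes, then dialysed overnight at 4°C. Proteoliposomes were exposed 30 min to FITC-peptide in 125 mM sucrose/10 mM Hepes pH 7.4, ultracentrifuged (290,000 g, 45 min, 10°C) and read by flow cytometry. Inhibitors were preincubated and washed out; mean ± SD, n = 3.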

[5] = system: purified mitochondria (ΔΨm); assay: ΔΨm dissipation in purified mitochondria, effect of inhibitors; assay type: biochemical, mouse; conditions: for protection against Vpr-induced inner MMP (in words): purified mitochondria, Fig. 6 B–E
[6] = system: VDAC; conditions: sucrose or cytochrome c, in vitro; ref 9 44; cited from earlier work
[7] = biological target: T1, ANT (Rattus norvegicus, UniProt Q05962); assay: Planar lipid bilayers, single channel level, Vpr52-96 plus ANT; assay type: biochemical; conditions: +75 mV
T1 sequence (Q05962 1-298): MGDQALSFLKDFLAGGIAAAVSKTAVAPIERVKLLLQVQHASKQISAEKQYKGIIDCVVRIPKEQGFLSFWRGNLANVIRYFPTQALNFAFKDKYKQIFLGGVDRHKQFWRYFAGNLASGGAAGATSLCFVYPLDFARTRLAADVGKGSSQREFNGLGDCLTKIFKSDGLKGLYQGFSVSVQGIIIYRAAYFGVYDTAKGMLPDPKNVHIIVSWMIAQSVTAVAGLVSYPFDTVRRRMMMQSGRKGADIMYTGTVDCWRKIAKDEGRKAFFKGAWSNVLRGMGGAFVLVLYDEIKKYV
Summary of the method: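 Rat heart mitochondrial ANT, purified via subtilisin treatment, Triton X-100 solubilization, hydroxyapatite and SP column (0–1 M NaCl). Proteins held 30 min RT with 1 mM CaCl2, 40 μM atractyloside or control electrolyte, mixed with dried lipid (60 μg protein/mg lipid), detergent removed by beads. Tip-dip bilayers, symmetric 100 mM KCl, 2 mM MgCl2, 10 mM Hepes pH 7.4.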

[8] = system: COS cells; assay: ΔΨm dissipation in microinjected COS cells; assay type: cell-based
Summary of the method: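 COS cells grown in DMEM Glutamax with Hepes, antibiotics and 10% FCS on a premarked coverslip area (>200 cells per experiment). Cells were injected into the cytoplasm (200 hPa, 0.5 s) with PBS pH 7.2, recombinant human Bcl-2 (residues 1–218; 10 μM in the injection solution) or 2 μM König's polyanion.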

[9] = system: isolated mitochondria; assay: Ultrastructure: swelling of isolated mitochondria; assay type: biochemical, mouse; conditions: Fig. 6 C
[10] = system: Vpr52-96–ANT interaction; assay type: binding, rat; conditions: native purified ANT; Fig. 8 A; X ± SD, n = 3
[11] = biological target: T1, ANT; assay: Plasmon resonance; assay type: binding; conditions: for sensorgram: increase of binding as a function of time: plasmon resonance, association and dissociation phase, Fig. 1 A; for binding affinity for ANT (in words): surface plasmon resonance, purified detergent-solubilized ANT
[12] = system: ANT; assay: Affinity purification of ANT by biotinylated Vpr52-96 and immunoblot; assay type: binding, mouse; conditions: Fig. 7 C
[13] = system: purified mitochondria (respiratory control); assay: Respiratory control; assay type: biochemical, mouse; conditions: 1 μM Vpr-derived peptides, 10 min
Summary of the method: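 Clark-electrode oxygraphy at 37°C in 0.3 M mannitol, 10 mM KCl, 5 mM MgCl2, 1 mg/ml BSA, 10 mM KH2PO4, pH 7.4. Purified mitochondria were pretreated 10 min with 1 μM peptide; succinate oxidation was followed with sequential ADP, oligomycin and CCCP additions. Mean of three determinations.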

[14] = system: ANT proteoliposomes; assay: Pore-opening assay: 4-MUP release from ANT proteoliposomes; assay type: biochemical, rat; conditions: peptides 1 μM, 60 min, Atr 200 μM = 100%, Fig. 2 C
Summary of the method: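 ANT purified from rat heart mitochondria, reconstituted into PC/cardiolipin liposomes, sonicated on ice with 1 mM 4-MUP/10 mM KCl, gel-filtered. Diluted in 10 mM Hepes, 125 mM saccharose pH 7.4, peptide 1 h RT; inhibitors added 30 min earlier. Alkaline phosphatase (0.5 mM MgCl2) 15 min 37°C, stopped at pH 10. 4-MU fluorescence 360/450 nm. Release = % of atractyloside response after untreated background subtraction; n = 3, SD.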

[15] = system: recombinant VDAC; assay: Plasmon resonance: binding to recombinant VDAC; conditions: control experiments, VDAC concentrations up to 10 μM
[16] = biological target: biotin–Vpr52-96 (synthetic peptide, COOH-terminal moiety of HIV-1 viral protein R) (HIV-1) (UniProt P69726); assay: SPR

Compound: Nc1ncnc2c1ncn2[C@@H]1O[C@H](COP(=O)(O)OP(=O)(O)O)[C@@H](O)[C@H]1O [ADP, reference compound]
effect on Vpr-induced NADH-dependent oxygen consumption [1]: strongly inhibited the Vpr-dependent, NADH-stimulated oxygen consumption

Compound: C=C1[C@@H]2CC[C@H]3[C@]4(C)C[C@H](O[C@@H]5O[C@H](CO)[C@@H](OS(=O)(=O)O)[C@H](OS(=O)(=O)O)[C@H]5OC(=O)CC(C)C)C[C@@H](C(=O)O)[C@H]4CC[C@]3(C2)[C@H]1O [Atr, atractyloside, reference compound]
effect on ANT pore formation [2]: cause ANT (which normally is a strictly specific ADP/ATP antiporter) to form a nonspecific pore

Compound: CO[C@H](C/C=C\C=C\CC/C=C/C[C@H](C)/C=C/C(=C\C(=O)O)CC(=O)O)/C(C)=C\C=C(/C)C(=O)O [BA, bongkrekic acid]
effect on binding of Vpr52-96 to purified mitochondria [3]: partially reduced; also recorded: reduces the binding of Vpr to mitochondria to some extent
effect on Vpr binding to ANT proteoliposomes [4]: inhibited
protection against Vpr-induced inner MMP (in words) [5]: also inhibited the manifestations of inner MMP

Compound: C=C(C)[C@H]1Cc2c(ccc3c2O[C@@H]2COc4cc(OC)c(OC)cc4[C@@H]2C3=O)O1 [rotenone, reference compound]
effect on Vpr-induced NADH-dependent oxygen consumption [1]: fully sensitive to rotenone

conductance of Vpr52-96–ANT channels in presence of Bax ([7]; Vpr52-96 plus ANT plus Bax 0.4:1:0.3 nM, mean value): 245 ± 2 pS
Compound: Bax: proapoptotic Bcl-2 family protein
effect on permeabilization of VDAC-containing liposomes [6]: enhanced by Bax
effect on ANT pore formation [2]: cause ANT (which normally is a strictly specific ADP/ATP antiporter) to form a nonspecific pore

effect on Vpr binding to ANT proteoliposomes [4]: reduced
Compound: Bcl-2: recombinant human Bcl-2 (amino acids 1–218)
effect on binding of Vpr52-96 to purified mitochondria [3]: failed to impair the binding of Vpr52-96 to purified mitochondria; also recorded: not affected
inhibition of Vpr-induced ΔΨm loss in purified mitochondria ([5]; Bcl-2 preincubation (0.8 μM), Fig. 6 D, E): ~70%
protection against Vpr-induced inner MMP (in words) [5]: protect mitochondria against Vpr-induced MMP
inhibition of Vpr-induced ΔΨm loss in intact cells ([8]; 10 μM recombinant human Bcl-2 microinjected, 1 μM Vpr52-96, 3 h): ≥ 95%
cells with ΔΨm reduction, inhibitor-injected ([8]; Bcl-2-injected (10 μM), 1 μM Vpr52-96, 3 h): Less than 5%
effect on permeabilization of VDAC-containing liposomes [6]: inhibited by Bcl-2
inhibition of Vpr-induced matrix swelling ([9]; Bcl-2 preincubation): ~50%
effect on Vpr52-96-induced matrix swelling (in words) [9]: strongly reduced the Vpr52-96–induced matrix swelling
effect on formation of Vpr52-96–induced channels in ANT-containing lipid bilayers ([7]; Vpr52-96 plus ANT plus Bcl-2 0.4:1:1 nM, Fig. 8 C): suppresses channel formation by the ANT–Vpr complex; also recorded: abolished the formation of Vpr52-96–induced channels
effect of Bcl-2 proteins on Vpr52-96 binding to soluble ANT [10]: reduces the ANT–Vpr interaction; also recorded: reduced Vpr52-96 binding to soluble; also recorded: inhibits binding of Vpr52-96 to ANT
effect on Vpr-induced NADH-dependent oxygen consumption [1]: inhibited the Vpr-mediated inner MMP to NADH

Compound: FITC-labeled Vpr52-96: FITC-labeled Vpr52-96 (DTWAGVEAIIRILQQLLFIHFRIGCRHSRIGVTRQRRARNGASRS; also: FITC label, position not given here)
binding of FITC-labeled Vpr52-96 to intact mitochondria ([3]; 0.5 μM FITC–Vpr52-96, Fig. 7 A): rapidly bound to intact mitochondria and then provoked ΔΨm loss

Compound: HWWRAESDEARRCYNDPKCCDFVTNR [irrelevant control (Co.), reference compound]
sensorgram: increase of binding as a function of time [11]: Only the sensorgram of the interaction with Vpr52-96 exhibits an increase of binding

Compound: König's polyanion [PA10]
effect on binding of Vpr52-96 to purified mitochondria [3]: completely abolished; also recorded: completely blocks the binding of Vpr52-96 to intact mitochondria
effect on Vpr52-96-mediated purification of ANT, intact mitochondria ([12]; 5 μM biotinylated Vpr52-96, 30 min RT, lysed after incubation): fully abolished
effect on Vpr52-96-mediated purification of ANT, Triton-solubilized mitochondria ([12]; mitochondria lysed before incubation with 5 μM biotinylated Vpr52-96): did not affect
protection against Vpr-induced inner MMP (in words) [5]: also inhibited the manifestations of inner MMP
effect on Vpr action on intact cells (in words) ([8]; 2 μM PA10 microinjected, 1 μM Vpr52-96, 3 h): also inhibited the effect of Vpr52-96 on intact cells

Compound: Vpr1-51: NH2-terminal moiety of Vpr
effect on RC (in words) [13]: but not Vpr1-51
permeabilization of ANT proteoliposomes [14]: but not the NH2-terminal moiety of Vpr [Vpr1-51]

Compound: Vpr52-96[R73A,80A] (Biotin-DTWAGVEAIIRILQQLLFIHFAIGCRHSAIGVTRQRRARNGASRS)
specific binding to VDAC [15]: without any difference between Vpr52-96 and Vpr52-96[R73A, 80A] and without detectable saturation
sensorgram: increase of binding as a function of time [11]: Only the sensorgram of the interaction with Vpr52-96 exhibits an increase of binding

Compound: Vpr: Vpr added extracellularly to intact cells; Fig. 6 A legend gives 1 μM Vpr52-96
vehicle-microinjected cells with complete ΔΨm dissipation ([8]; 1 μM Vpr52-96 (Fig. 6 A), 3 h, n = 3): 61 ± 8%

Compound: adenine nucleotide translocator (ANT) purified from rat heart mitochondria (from UniProt Q05962 1-298) (natural protein)
Kd [16]: 9.7 nM

Compound: biotin–Vpr52-96: NH2-terminally biotinylated Vpr52-96 (Biotin-DTWAGVEAIIRILQQLLFIHFRIGCRHSRIGVTRQRRARNGASRS)
binding affinity for ANT (in words) [11]: affinity in the nanomolar range

binding affinity for ANT (in words) [11]: to a far lesser extent
Compound: biotin–Vpr52-96[R73,80A]: mutated biotin–Vpr52-96[R73,80A], immobilized on biosensor chip (Biotin-DTWAGVEAIIRILQQLLFIHFAIGCRHSAIGVTRQRRARNGASRS)

effect on binding of Vpr52-96 to purified mitochondria [3]: not affected
Compound: cyclosporin A [CsA]
protection against Vpr-induced inner MMP (in words) [5]: also inhibited the manifestations of inner MMP
